Results published in ChEMBL document CHEMBL2311478, “Macrolactonolides: a novel class of anti-inflammatory compounds” (Bioorg Med Chem, 2013).
≈ marks a conversion by molar mass, not a printed value. Calls of active or inactive are those of the source. No cut-off for these calls is given here.

Columns and labels:
[1] = Tmax in Balb/c mouse blood at 2 mg/kg, administered intranasally; type: ADME, organism-based; set-up: dose 2 mg/kg; settings: whole blood, inhaled or intranasal
Outline: (§1)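 Male Balb/c mice (21–25 g) dosed intranasally with freshly prepared formulation in 1% DMSO plus 0.125% CMC. Terminal bleeding and lung collection from 5 min to 72 h. K2EDTA blood taken as blood aliquots or spun for plasma. Lung homogenised 1:5 in water. Samples were protein-precipitated with acetonitrile/methanol (2:1) plus roxithromycin internal standard and quantified by LC–MS/MS. LLOQ 0.5 ng/mL (blood/plasma) and 2.5 ng/mL (lung).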

[2] = test system: PBMC; test: Antiinflammatory activity in human PBMC assessed as inhibition of anti-CD3-induced TNFalpha production after 48 hrs; type: functional, cell-based
Outline: (§2)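 Thawed cryopreserved human PBMCs were preincubated 1 h at 37 °C, 5% CO2, then exposed to test compound for 1 h before LPS, anti-CD3 or PHA stimulation. Supernatants were collected at 6, 24 or 48 h according to each cytokine's peak, and cytokines quantified by Luminex multiplex bead assay. 10-point titration starting at 20 µM, in duplicate, with constant DMSO. Parallel Alamar Blue cytotoxicity check under 48 h PHA.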

[3] = test system: Rattus norvegicus; test: Antiinflammatory activity against ovalbumin-induced airway allergic Brown-Norway rat model assessed as decrease of eosinophil peroxidase activity in bronchoalveolar lavage fluid at 11 mg/kg administered intranasally as dry powder measured on day 29 after ovalbumin challenge; type: functional, Lung; set-up: scale not given: the % may be the effect or the level left
[4] = test system: Rattus norvegicus; test: Antiinflammatory activity against ovalbumin-induced airway allergic Brown-Norway rat model assessed as decrease of total cell in bronchoalveolar lavage fluid at 32 mg/kg administered intranasally as dry powder measured on day 29 after ovalbumin challenge (reference value: 53.1%); type: functional, Lung; set-up: scale not given: the % may be the effect or the level left
[5] = Cmax in Balb/c mouse blood at 2 mg/kg, administered intranasally; type: ADME, organism-based; set-up: dose 2 mg/kg, route nasal; settings: whole blood, inhaled or intranasal; outline: as §1
[6] = Cmax in Balb/c mouse lung at 2 mg/kg, administered intranasally; type: ADME, organism-based; set-up: dose 2 mg/kg, route nasal; settings: inhaled or intranasal; outline: as §1
[7] = test system: PBMC; test: Antiinflammatory activity in human PBMC assessed as inhibition of PHA-induced IL-10 production after 48 hrs; type: functional, cell-based; outline: as §2
[8] = test system: Rattus norvegicus; test: Antiinflammatory activity against ovalbumin-induced airway allergic Brown-Norway rat model assessed as decrease of eosinophil peroxidase activity in bronchoalveolar lavage fluid at 32 mg/kg administered intranasally as dry powder measured on day 29 after ovalbumin challenge; type: functional, Lung; set-up: scale not given: the % may be the effect or the level left
[9] = Half life in Balb/c mouse plasma at 2 mg/kg, administered intranasally; type: ADME, organism-based; set-up: dose 2 mg/kg; settings: inhaled or intranasal; outline: as §1
[10] = AUC (0 to infinity) in Balb/c mouse lung at 2 mg/kg, administered intranasally; type: ADME, organism-based; set-up: time infinity, route nasal, dose 2 mg/kg; settings: inhaled or intranasal; outline: as §1
[11] = test system: Rattus norvegicus; test: Antiinflammatory activity against ovalbumin-induced airway allergic Brown-Norway rat model assessed as decrease of macrophages in bronchoalveolar lavage fluid at 32 mg/kg administered intranasally as dry powder measured on day 29 after ovalbumin challenge; type: functional, organism-based; set-up: dose 32 mg/kg; settings: Lung
Outline: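 Brown-Norway rats sensitised by OVA injection on day 1, boosted on days 14 and 20. Treatment with 32 mg/kg or air control on day 27, followed 1 h later by 60 min OVA inhalation challenge. BAL cells differentiated about 48 h post-challenge (day 29). Comparison was against a sensitised, challenged, untreated group. Mean + SD, n = 10, Dunnett test.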

[12] = test system: Streptococcus pyogenes; test: Antibacterial activity against erythromycin susceptible Streptococcus pyogenes 3565 by broth microdilution method; type: functional
Outline: (§3)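 CLSI broth microdilution with double dilutions in 96-well plates. For streptococci, 5% horse serum replaced lysed blood in the medium. Inocula were grown on Columbia agar with 5% sheep blood for streptococci, Mueller–Hinton chocolate agar for H. influenzae, and Mueller–Hinton agar for staphylococci. Read-out is MIC in mg/L.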

[13] = test system: PBMC; test: Antiinflammatory activity in human PBMC assessed as inhibition of PHA-induced IL-6 production after 6 hrs; type: functional, cell-based; outline: as §2
[14] = test system: PBMC; test: Antiinflammatory activity in human PBMC assessed as inhibition of PHA-induced MIP1alpha production after 6 hrs; type: functional, cell-based; outline: as §2
[15] = test system: PBMC; test: Antiinflammatory activity in human PBMC assessed as inhibition of PHA-induced IP-10 production after 24 hrs; type: functional, cell-based; outline: as §2
[16] = molecular target: T1, Glucocorticoid receptor (Homo sapiens, UniProt P04150); test: Displacement of [3H]-dexamethasone human glucocorticoid receptor alpha expressed in 293 MSR cells after 60 mins by scintillation counting; type: cell-based
T1 sequence (P04150 whole entry): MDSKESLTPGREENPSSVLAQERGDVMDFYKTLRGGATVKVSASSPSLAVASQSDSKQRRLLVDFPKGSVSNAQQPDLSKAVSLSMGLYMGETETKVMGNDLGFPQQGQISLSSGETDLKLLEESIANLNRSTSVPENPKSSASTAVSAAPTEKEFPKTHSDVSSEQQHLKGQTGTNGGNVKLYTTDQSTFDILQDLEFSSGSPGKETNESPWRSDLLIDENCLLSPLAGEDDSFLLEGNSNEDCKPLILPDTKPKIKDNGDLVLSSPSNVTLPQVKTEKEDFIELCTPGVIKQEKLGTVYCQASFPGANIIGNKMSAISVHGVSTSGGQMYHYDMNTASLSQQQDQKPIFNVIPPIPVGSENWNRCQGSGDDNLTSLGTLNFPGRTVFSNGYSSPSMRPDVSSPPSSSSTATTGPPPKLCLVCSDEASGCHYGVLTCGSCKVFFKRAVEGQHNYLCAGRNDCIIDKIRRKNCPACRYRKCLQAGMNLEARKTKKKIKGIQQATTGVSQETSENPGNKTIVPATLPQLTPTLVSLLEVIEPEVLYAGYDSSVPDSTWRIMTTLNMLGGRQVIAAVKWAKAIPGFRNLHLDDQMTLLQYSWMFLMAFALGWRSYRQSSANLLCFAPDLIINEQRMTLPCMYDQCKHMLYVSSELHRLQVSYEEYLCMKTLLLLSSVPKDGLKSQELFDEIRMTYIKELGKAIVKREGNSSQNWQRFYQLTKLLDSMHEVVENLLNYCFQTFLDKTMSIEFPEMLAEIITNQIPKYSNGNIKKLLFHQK

[17] = test system: PBMC; test: Antiinflammatory activity in human PBMC assessed as inhibition of LPS-induced MIP1alpha production after 6 hrs; type: functional, cell-based; outline: as §2
[18] = test system: Staphylococcus aureus; test: Antibacterial activity against Staphylococcus aureus ATCC 13709 by broth microdilution method; type: functional; outline: as §3
[19] = test system: Streptococcus pneumoniae; test: Antibacterial activity against inducible-resistant to macrolide, licosamide and streptogramin Streptococcus pneumoniae 134 GR-M by broth microdilution method; type: functional
Outline: (§4)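 MICs by CLSI broth microdilution with double dilutions, except that Streptococcus medium used 5% horse serum in place of lysed blood. Bacteria were pre-grown on Columbia agar with 5% sheep blood (streptococci) or Mueller–Hinton agar (staphylococci).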

[20] = test system: Haemophilus influenzae; test: Antibacterial activity against Haemophilus influenzae ATTC 49247 by broth microdilution method; type: functional; outline: as §3
[21] = test system: PBMC; test: Antiinflammatory activity in human PBMC assessed as inhibition of anti-CD3-induced IL-12p70 production after 48 hrs; type: functional, cell-based; outline: as §2
[22] = test system: Streptococcus pyogenes; test: Antibacterial activity against inducible-resistant to macrolide, licosamide and streptogramin Streptococcus pyogenes Finland 11 by broth microdilution method; type: functional; outline: as §4
[23] = test system: PBMC; test: Antiinflammatory activity in human PBMC assessed as inhibition of PHA-induced IL-5 production after 48 hrs; type: functional, cell-based; outline: as §2
[24] = test system: Enterococcus faecalis; test: Antibacterial activity against Enterococcus faecalis ATCC 29213 by broth microdilution method; type: functional; outline: as §3
[25] = Ratio of drug AUC lung to blood in Balb/c mouse at 2 mg/kg, administered intranasally; settings: lung and blood, inhaled or intranasal

In the case of CC[C@H]1OC(=O)[C@H](C)[C@@H](O[C@H]2C[C@@](C)(OC)[C@@H](O)[C@H](C)O2)[C@H](C)[C@@H](O[C@@H]2O[C@H](C)C[C@H](N(C)C)[C@H]2O)[C@](C)(O)C[C@@H](C)CN(CCCNC(=O)[C@H]2[C@H](C)C[C@H]3[C@@H]4CCC5=CC(=O)C=C[C@]5(C)[C@@]4(F)[C@@H](O)C[C@@]32C)[C@H](C)[C@@H](O)[C@]1(C)O, the Tmax [1] is reported as 15 min, the EC50 [2] is reported as 0.037 µM and the Activity [3] is reported as 12%. The Activity [4] was 43.6%, the Cmax [5] was 169 ng/mL and the Cmax [6] was 2410 ng/mL. The EC50 [7] was 5.12 µM, the Activity [8] was 50% and the half-life [9] was 54 min. For the same compound, the AUC(0-inf) [10] was 9680 ng·h/mL, the Activity [11] was “Active” and the MIC [12] was 0.25 µg/mL (≈ 0.22 µM). The EC50 [13] was 4.03 µM, the EC50 [14] was 2.63 µM and the EC50 [15] was > 20 µM. The EC50 [16] was 0.43 µM, the EC50 [17] was 7.9 µM and the MIC [18] was 8 µg/mL (≈ 7.04 µM). For the same compound, the MIC [19] was > 64 µg/mL, the MIC [20] was 64 µg/mL (≈ 56.3 µM) and the EC50 [21] was 0.017 µM. For the same compound, the MIC [22] was 32 µg/mL (≈ 28.2 µM), the EC50 [23] was 0.606 µM and the MIC [24] was 64 µg/mL (≈ 56.3 µM). It also gave a lung-to-blood AUC ratio [25] of 53.
